Laboratory results: ChEMBL document CHEMBL5329147, “Synthesis of tryptanthrin appended dispiropyrrolidine oxindoles and their antibacterial evaluation” (RSC Med Chem, 2023)
Converted amounts (≈) assume the structure as drawn.

What was measured:
[1] = tested on: Staphylococcus aureus; assay: Antibacterial activity against vancomycin resistant Staphylococcus aureus […] 4 assessed as bacterial growth inhibition incubated for 18 to 24 hrs by broth microdilution method; format: functional; settings: time 18-24 hrs
Procedure, shortened: (§1)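 CLSI broth microdilution in MHBII; overnight starter cultures (single MHA colony, 37 °C, shaking) adjusted by OD600 to 10^6 CFU/mL. Compounds from DMSO stocks (10 mg/mL), two-fold series 64–0.5 mg/L. Incubation 37 °C, 18-24 h. MIC = lowest concentration with no visible growth. Three independent determinations, each in duplicate.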

[2] = tested on: Staphylococcus aureus; assay: Bactericidal activity against Staphylococcus aureus ATCC 29213 assessed as reduction in bacterial load at 10 times of MIC incubated for 24 hrs by time kill analysis; format: functional; set-up: scale not given: the % may be the effect or the level left
Procedure, shortened: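 Time-kill assay. ~10^6 CFU/mL in MHBII was exposed to 1X and 10X MIC, 37 °C with shaking for 24 h. Samples were taken at 0, 1, 6 and 24 h, serially diluted in PBS, plated on MHA and incubated 37 °C 18–20 h. Colonies were counted as CFU/mL survivors. Three repeats in duplicate; mean plotted.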

[3] = tested on: Staphylococcus aureus; assay: Antibacterial activity against vancomycin resistant Staphylococcus aureus […] 12 assessed as bacterial growth inhibition incubated for 18 to 24 hrs by broth microdilution method; format: functional; settings: time 18-24 hrs; procedure, shortened: as §1
[4] = tested on: Staphylococcus aureus; assay: Antibacterial activity against methicillin resistant Staphylococcus aureus NRS 198 assessed as bacterial growth inhibition incubated for 18 to 24 hrs by broth microdilution method; format: functional; settings: time 18-24 hrs; procedure, shortened: as §1
[5] = tested on: Escherichia coli; assay: Antibacterial activity against Escherichia coli ATCC 25922 assessed as bacterial growth inhibition incubated for 18 to 24 hrs by broth microdilution method; format: functional; settings: time 18-24 hrs
Procedure, shortened: (§2)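 CLSI broth microdilution. Overnight starter cultures (single colony, MHBII, 37 °C, shaking 18–24 h) were diluted by OD600 to 10^6 CFU/mL in MHBII. Two-fold dilutions from […] were made from 10 mg/mL DMSO stocks, then incubated 37 °C for 18-24 h. The MIC was the lowest concentration with no visible growth. Three independent runs, duplicate samples.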

[6] = tested on: Staphylococcus aureus; assay: Antibacterial activity against methicillin resistant Staphylococcus aureus NRS 193 assessed as bacterial growth inhibition incubated for 18 to 24 hrs by broth microdilution method; format: functional; settings: time 18-24 hrs; procedure, shortened: as §1
[7] = tested on: Staphylococcus aureus; assay: Antibacterial activity against methicillin resistant Staphylococcus aureus NRS 129 assessed as bacterial growth inhibition incubated for 18 to 24 hrs by broth microdilution method; format: functional; settings: time 18-24 hrs; procedure, shortened: as §1
[8] = tested on: Staphylococcus aureus; assay: Antibacterial activity against methicillin resistant Staphylococcus aureus NRS 192 assessed as bacterial growth inhibition incubated for 18 to 24 hrs by broth microdilution method; format: functional; settings: time 18-24 hrs; procedure, shortened: as §1
[9] = tested on: Staphylococcus aureus; assay: Antibacterial activity against methicillin sensitive Staphylococcus aureus ATCC 29213 assessed as bacterial growth inhibition incubated for 18 to 24 hrs by broth microdilution method; format: functional; settings: time 18-24 hrs; procedure, shortened: as §1
[10] = tested on: Klebsiella pneumoniae; assay: Antibacterial activity against Klebsiella pneumoniae BAA 1705 assessed as bacterial growth inhibition incubated for 18 to 24 hrs by broth microdilution method; format: functional; settings: time 18-24 hrs; procedure, shortened: as §2
[11] = tested on: Staphylococcus aureus; assay: Antibacterial activity against methicillin resistant Staphylococcus aureus NRS 194 assessed as bacterial growth inhibition incubated for 18 to 24 hrs by broth microdilution method; format: functional; settings: time 18-24 hrs; procedure, shortened: as §1
[12] = tested on: Pseudomonas aeruginosa; assay: Antibacterial activity against Pseudomonas aeruginosa ATCC 27853 assessed as bacterial growth inhibition incubated for 18 to 24 hrs by broth microdilution method; format: functional; settings: time 18-24 hrs; procedure, shortened: as §2
[13] = tested on: Staphylococcus aureus; assay: Antibacterial activity against methicillin resistant Staphylococcus aureus NRS 119 assessed as bacterial growth inhibition incubated for 18 to 24 hrs by broth microdilution method; format: functional; settings: time 18-24 hrs; procedure, shortened: as §1
[14] = tested on: Staphylococcus aureus; assay: Antibacterial activity against methicillin resistant Staphylococcus aureus NRS 186 assessed as bacterial growth inhibition incubated for 18 to 24 hrs by broth microdilution method; format: functional; settings: time 18-24 hrs; procedure, shortened: as §1
[15] = tested on: Acinetobacter baumannii; assay: Antibacterial activity against Acinetobacter baumannii BAA-1605 assessed as bacterial growth inhibition incubated for 18 to 24 hrs by broth microdilution method; format: functional; settings: time 18-24 hrs; procedure, shortened: as §2
[16] = tested on: Staphylococcus aureus; assay: Antibacterial activity against Staphylococcus aureus ATCC 29213 assessed as bacterial growth inhibition incubated for 18 to 24 hrs by broth microdilution method; format: functional; settings: Staphylococcus aureus, ATCC 29213; time 18-24 hrs; read-out: MIC; procedure, shortened: as §2
[17] = tested on: Staphylococcus aureus; assay: Antibacterial activity against methicillin resistant Staphylococcus aureus NRS 191 assessed as bacterial growth inhibition incubated for 18 to 24 hrs by broth microdilution method; format: functional; settings: time 18-24 hrs; procedure, shortened: as §1
[18] = Selectivity ratio of CC50 for African green monkey Vero cells to MIC against Staphylococcus aureus ATCC 29213; format: toxicity, cell-based
[19] = tested on: Vero; assay: Cytotoxicity against African green monkey Vero cells assessed as cell viability incubated for 72 hrs by MTT assay; format: toxicity, cell-based; settings: chlorocebus sabaeus
Procedure, shortened: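 MTT assay on Vero cells, ~10^3 cells/well, 37 °C, 5% CO2. Compound was added at 24 h (100-12.5 μg/mL) for 72 h, then MTT for 4 h at 37 °C. Formazan was dissolved in DMSO and read at 540 nm. CC50 was the lowest concentration giving 50% viability loss. Doxorubicin positive control; triplicate.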

In the case of CN[C@H](CC(C)C)C(=O)N[C@H]1C(=O)N[C@@H](CC(N)=O)C(=O)N[C@H]2C(=O)N[C@H]3C(=O)N[C@H](C(=O)N[C@H](C(=O)O)c4cc(O)cc(O)c4-c4cc3ccc4O)[C@H](O)c3ccc(c(Cl)c3)Oc3cc2cc(c3O[C@@H]2O[C@H](CO)[C@@H](O)[C@H](O)[C@H]2O[C@H]2C[C@](C)(N)[C@H](O)[C@H](C)O2)Oc2ccc(cc2Cl)[C@H]1O [VANCOMYCIN], the MIC [1] is reported as > 64 µg/mL, the Activity [2] is reported as 100% and the MIC [3] is reported as > 64 µg/mL.

In the case of CCN1C(=O)[C@@]2(CN(C)C3(c4cc(Cl)ccc4-n4c3nc3ccccc3c4=O)C2(C#N)C#N)c2ccccc21 (some centres undefined), the MIC [4] is reported as 0.25 µg/mL (≈ 0.469 µM), the MIC [5] is reported as > 64 µg/mL and the MIC [6] is reported as 0.25 µg/mL (≈ 0.469 µM). For the same compound, the MIC [7] was 0.25 µg/mL (≈ 0.469 µM), the MIC [8] was 0.25 µg/mL (≈ 0.469 µM) and the MIC [9] was 0.25 µg/mL (≈ 0.469 µM). The MIC [10] was > 64 µg/mL, the MIC [11] was 0.5 µg/mL (≈ 0.938 µM) and the MIC [12] was > 64 µg/mL. It also gave an MIC [13] of 0.125 µg/mL (≈ 0.235 µM), an MIC [1] of 0.25 µg/mL (≈ 0.469 µM) and an MIC [14] of 0.125 µg/mL (≈ 0.235 µM). The MIC [15] was > 64 µg/mL, the MIC [16] was 0.125 µg/mL (≈ 0.235 µM) and the MIC [17] was 0.063 µg/mL (≈ 0.118 µM). For the same compound, the selectivity ratio [18] was > 80, the MIC [3] was 0.25 µg/mL (≈ 0.469 µM) and the Activity [19] was “Non-Toxic”.

With CCN1C(=O)[C@@]2(CN(C)C3(c4cc(OC)ccc4-n4c3nc3ccccc3c4=O)C2(C#N)C#N)c2ccccc21 (some centres undefined) the MIC [4] was 0.5 µg/mL (≈ 0.946 µM), the MIC [5] was > 64 µg/mL and the MIC [6] was 0.5 µg/mL (≈ 0.946 µM). The MIC [7] was 0.25 µg/mL (≈ 0.473 µM), the MIC [8] was 0.5 µg/mL (≈ 0.946 µM) and the MIC [9] was 0.5 µg/mL (≈ 0.946 µM). For the same compound, the MIC [10] was > 64 µg/mL, the MIC [11] was 0.5 µg/mL (≈ 0.946 µM) and the MIC [12] was > 64 µg/mL. It also gave an MIC [13] of 0.25 µg/mL (≈ 0.473 µM), an MIC [1] of 0.5 µg/mL (≈ 0.946 µM) and an MIC [14] of 0.5 µg/mL (≈ 0.946 µM). The MIC [15] was > 64 µg/mL, the MIC [16] was 0.125 µg/mL (≈ 0.236 µM) and the MIC [17] was 0.25 µg/mL (≈ 0.473 µM). For the same compound, the selectivity ratio [18] was > 80, the MIC [3] was 8 µg/mL (≈ 15.1 µM) and the Activity [19] was “Non-Toxic”.
